# A selection: hits, their analogues and other compounds. The true share with any hit is near 0.68%.
# JNK3 blocker: blocks human JNK3 kinase activity | AID 746 | inhibition, % at 8 µM | 60,000 compounds, 0.61% hits | purified JNK3 kinase activity, HTS | P53779; in the data active = inhibition above about 17%
# Target sequence (P53779 whole entry, looked up): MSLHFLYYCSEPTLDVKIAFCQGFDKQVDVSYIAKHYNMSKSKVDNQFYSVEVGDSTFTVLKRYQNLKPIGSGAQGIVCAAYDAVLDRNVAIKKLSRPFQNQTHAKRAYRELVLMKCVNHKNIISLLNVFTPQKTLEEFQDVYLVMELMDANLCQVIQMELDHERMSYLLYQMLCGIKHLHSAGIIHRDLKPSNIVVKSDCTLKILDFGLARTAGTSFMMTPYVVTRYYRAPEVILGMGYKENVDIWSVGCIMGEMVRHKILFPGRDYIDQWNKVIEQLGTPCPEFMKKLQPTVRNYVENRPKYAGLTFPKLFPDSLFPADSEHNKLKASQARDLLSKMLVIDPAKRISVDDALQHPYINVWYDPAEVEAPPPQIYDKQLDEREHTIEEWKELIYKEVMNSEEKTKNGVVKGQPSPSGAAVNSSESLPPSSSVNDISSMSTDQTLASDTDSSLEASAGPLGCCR
# Htt clearance: compounds clearing mutant huntingtin protein; inhibition, % at 1.5 µM; HeLa Exon1htt(103Q)mCFP, aggregate imaging; zero = plate's median compound well; AID 853; 47,000 compounds, 0.42% hits;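 active = inhibition of aggregate fluorescence above about 70%, also judged a hit by eye on the cell image, limit read from the data, passing the limit was not always enough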;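 also: cells exposed to compound for three days before fixation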
# MMP-13 inhibitor: MMP13 (human) collagenase inhibition; P45452; MMP-13 fTHP FRET cleavage, Mca fluorescence; inhibition, % at 4 µM; 65,000 compounds, 0.07% hits;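 active = inhibition above the mean of compound-free control plate wells plus 3 SD, cut at about 14% in these data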
# AP ELISA ortho: orthogonal test for alternative complement pathway inhibitors. Human serum alternative complement pathway, LPS-coated ELISA, C3 deposition; tested in compound mixtures. inhibition, % at 5 µM. 62,000 compounds, 0.08% hits. AID 1235;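 active = inhibition above 30% in each of the two pooled mixtures holding the compound, so the lower value exceeds 30%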
#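 Test system: human serum alternative complement pathway, C3 deposition on LPS-coated wells; also added: Plate-bound LPS; doses: 5 µM per compound in ten-compound mixtures; schedule: 1 h at 37 °C; detection: Anti-C3 ELISA, OD 450 nm; evaluation: percent inhibition of C3 deposition onto LPS; repeats: two pool placements per compound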
# A number is an active result; i = inactive; nt = not tested or not shown.
SMILES,JNK3 blocker,Htt clearance,MMP-13 inhibitor,AP ELISA ortho
c1ccc2[nH]c(CSc3ncnc4c3oc3ccccc34)nc2c1,19,75,i,i
CCOC(=O)c1cnc2ccc(OCC)cc2c1N1CCN(C)CC1,i,i,i,i
CCOC(=O)C(C)Sc1nc2c(c(=O)[nH]c(=O)n2C)n1C/C=C(/C)Cl (centres undefined),i,i,i,i
COC(=O)c1ccc(CN2CCN(Cc3ccc(C(=O)OC)o3)CC2)o1,i,nt,i,i
C=CCn1c(SCc2nc3ccccc3[nH]2)nnc1-c1ccccn1,i,i,i,i
Cc1nn(-c2ccccc2)c2c1C(O)n1c(nc3ccccc31)S2 (centres undefined),18.6,nt,i,i
Cc1csc2ncc(C(=O)NCc3ccc4c(c3)OCO4)c(=O)n12,i,nt,15.9,i
COCc1nnc(NC(=O)c2ccc(NC(C)=O)cc2)s1,i,84.2,i,i
COc1ccc(OC)c(S(=O)(=O)Nc2ccc(O)c(Sc3ncn[nH]3)c2)c1,i,86.2,i,i
CCOC(=O)C1=C(N)n2c(s/c(=C/c3ccco3)c2=O)=C(C(=O)OC)C1c1ccco1 (centres undefined),i,i,14,i
COn1c(-c2ccccc2)nc2c1CCc1nonc1-2,nt,i,nt,nt
O=[N+]([O-])c1nn(-c2ccc3c(c2)OCCO3)n(O)c1=NC1CCCCC1,nt,i,nt,nt
CCOC(=O)c1cnc2ccc(Cl)cc2c1N1CCN(C)CC1,32,i,i,i
COc1ccc(-n2nc(C(=O)NCC(=O)NCC3CCCO3)c3ccccc3c2=O)c(OC)c1 (centres undefined),i,nt,i,i
COC1(OC)N=C(N)C2(C#N)C(c3ccc(C)cc3)C12C#N (centres undefined),i,i,i,i
NC(=O)c1c(NC(=O)C2CCCO2)sc2c1CCC2 (centres undefined),31.1,i,i,i
CC1=CC(C)(C)Nc2ccccc21,i,nt,i,i
COC(=O)c1ccccc1NC(=O)COC(=O)CSCC(=O)N1CCOCC1,19.2,i,i,i
Cc1nn(-c2ccccc2)c2sc(C(=O)O)cc12,nt,nt,i,i
CC(=O)c1cc(-c2nc3ccccc3n2C)n(C)c1,i,71,i,i
CCOC(=O)/C(C#N)=C1/C=Nc2ccccc2N1,i,nt,14,i
Cc1nc(SCc2nc3ccccc3[nH]2)c2oc3ccccc3c2n1,i,i,i,i
Cn1nc(-c2ccccc2)c2nc3ccccc3nc21,i,i,i,i
CC1CC(C)CN(C(=O)CCCn2c(=S)[nH]c3ccccc3c2=O)C1 (centres undefined),i,i,i,i
CCn1c(C(C)NC(=O)c2cccs2)nc2ccccc21 (centres undefined),i,nt,i,i
SMILES,JNK3 blocker,Htt clearance,MMP-13 inhibitor,AP ELISA ortho
CCC(C)C(=O)Nc1nc(C)c(-c2csc(Nc3cc(Cl)ccc3OC)n2)s1 (centres undefined),nt,72,nt,nt
Cn1c(Cn2c(=O)sc3ccccc32)nnc1SCC(=O)Nc1ccccc1F,i,nt,i,i
CCOC(=O)N1CCC(NC(=O)C2=C(C)C(=O)OC23CCC(C)CC3)CC1 (centres undefined),i,nt,i,i
Cn1c(C(=O)N2CCN(Cc3ccc4c(c3)OCO4)CC2)cc2c(=O)n(C)c3ccccc3c21,23.8,i,i,i
COc1ccc(-c2nc(-c3ccc(Br)o3)no2)cc1OC,i,i,i,i
O=c1[nH]c(CN2CCN(CCO)CC2)nc2ccccc12,i,76.6,i,nt
COc1ccc(CCCc2nnc(SCC(=O)Nc3nc(C)cs3)n2C)cc1C,i,i,i,i
O=c1c2ccccc2nc2n1CCCCN2,21.0,i,i,i
CCCOc1ccc(C(=O)Nn2c(C)nc3ccccc3c2=O)cc1,i,i,i,i
COc1cccc(C(=O)c2sc(NC(C)C)nc2N)c1,17.2,nt,i,nt
CN(C)c1nc(SCC#N)nc(N(C)C)n1,i,72,i,i
O=C(CCCCCN1C(=O)c2ccccc2C1=O)NCc1ccco1,i,nt,i,i
COc1ccc(-c2cc3c(=O)n(CC(=O)NC4CCN(Cc5ccccc5)CC4)ncn3n2)cc1,i,nt,i,i
COc1cccc(C(=O)NC2CCN(C(=O)N3CCCCC3)CC2)c1,i,i,i,i
